EBI2 antag: EBI2 (human) antagonism; P32249; EBI2 beta-arrestin recruitment, luminescence, 7a,25-OHC stimulated; inhibition, % at 5 µM; actives 0.81% (n = 360,000); AID 651636; in the data active = inhibition above about 38%;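 note: enzyme fragment complementation signal reports receptor beta-arrestin coupling in cells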
m5-HT2A agonist: mouse HTR2A agonism via beta-arrestin recruitment | CHO-K1 mHTR2A beta-arrestin complementation, luminescence; percent of 30 µM serotonin response | actives 0.66% (n = 360,000) | P35363 | activation, % at 7.6 µM;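 active = activation above a run cutoff, the mean activation of all tested compounds plus 3 SD, cut at about 14% in these data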
Target sequence (P35363 whole entry, looked up): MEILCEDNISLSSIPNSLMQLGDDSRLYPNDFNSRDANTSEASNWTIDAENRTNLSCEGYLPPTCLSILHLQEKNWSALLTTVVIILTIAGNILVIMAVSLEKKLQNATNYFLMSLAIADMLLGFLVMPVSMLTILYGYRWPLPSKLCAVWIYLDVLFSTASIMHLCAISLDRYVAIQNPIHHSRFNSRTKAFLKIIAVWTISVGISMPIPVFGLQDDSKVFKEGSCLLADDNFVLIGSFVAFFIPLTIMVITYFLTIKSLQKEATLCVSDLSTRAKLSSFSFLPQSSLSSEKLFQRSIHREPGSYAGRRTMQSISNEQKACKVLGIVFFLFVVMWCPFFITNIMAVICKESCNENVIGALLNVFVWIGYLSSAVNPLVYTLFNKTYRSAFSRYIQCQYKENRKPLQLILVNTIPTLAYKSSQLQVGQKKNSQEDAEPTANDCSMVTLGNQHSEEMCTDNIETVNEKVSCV
APJ antag: antagonists of human APJ apelin receptor; actives 0.32% (n = 330,000); inhibition, % at 20 µM; P35414; CHO-K1 APJ beta-arrestin complementation, luminescence; AID 2521;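 active = inhibition above about 40% at 20 µM, limit read from the data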;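 note: cells challenged with 10 nM apelin-13 agonist together with compound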
CXCR6 block: inhibitors of human CXCR6 receptor. AID 602244. actives 0.36% (n = 360,000). inhibition, % at 20 µM. O00574. CHO-K1 PathHunter CXCR6 beta-arrestin, luminescence; in the data active = inhibition above about 34%, passing the limit was not always enough;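 note: antagonist mode with CXCL16 agonist at 10 nM final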
APJ agonist: APJ receptor agonism; P35414; AID 2520; CHO-K1 APJ PathHunter beta-arrestin, luminescence; 0% DMSO wells, 100% apelin; activation, % at 20 µM; actives 0.11% (n = 330,000);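 active = activation more than six SD over the plate average, tested at 20 µM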
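Assay system: engineered CHO-K1 APJ arrestin reporter cells; Amount: 1000 CHO-K1 reporter cells seeded per well; Dosing: one dose, 20 µM compound, 1% DMSO; Times: compound stimulation 90 min at 25 °C, detection 60 min; Measured by: luminescent beta-gal fragment complementation, chemiluminescent substrate; Read-out: APJ–arrestin association signal; Controls: DMSO vs Apelin-13 10 nM.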
CCR6 antag: blocks CCL20-driven beta-arrestin recruitment at human CCR6; AID 493098; CHO-K1 CCR6 PathHunter beta-arrestin, luminescence, CCL20-stimulated; inhibition, % at 20 µM; actives 0.49% (n = 340,000); P51684;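 active = compounds whose inhibition of the agonist-driven luminescence signal at 20 µM reaches about 50%, limit read from the data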;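 note: cells stimulated with CCL20 at 14 nM final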
EBI2 conf: confirmation of human EBI2 receptor antagonists | shares compounds with EBI2 antag | EBI2 beta-arrestin luminescence, 7a,25-OHC antagonism | inhibition, % at 5 µM | actives 29% (n = 2,400);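 active = inhibition of at least 50%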
EBI2 ag: EBI2 agonism counter-screen. 2,400 tested, under 10 active. EBI2-expressing cells, agonist mode, luminescence, 60 min; 0% vehicle, 100% 7α,25-dihydroxycholesterol control. shares compounds with EBI2 antag. AID 652000. activation, % at 5 µM;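 active = activation of at least 50%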
bGal cs: inhibits E. coli beta-galactosidase, counter-screen for EBI2 antagonists; inhibition, % at 5 µM; shares compounds with EBI2 antag; actives 1% (n = 2,400); purified beta-galactosidase, luminescent Galacton Star, 15 min;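 active = replicate-average signal at least 3 plate SD below neutral wells, shown as high inhibition, flagging enzyme-inhibiting false positives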;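 note: higher means stronger loss of beta-gal luminescence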
Each line names hits and unclear results; the compound was inactive in the other large screens (follow-up assays come after a bar, where shown). An excerpt weighted towards active compounds, which were near 2.1% of everything screened.

COc1ccc(N2CCN(C(CNC(=O)C(=O)NCCc3c[nH]c4ccccc34)c3ccco3)CC2)cc1 (centres undefined)	EBI2 antag 49 | EBI2 conf inactive | EBI2 ag inactive | bGal cs inactive
COc1ccc(CC(=O)OCC(=O)NCc2ccccc2Cl)cc1OC	none
Cc1ccc(OCC(=O)N2CCN(S(=O)(=O)c3ccccc3[N+](=O)[O-])CC2)cc1	EBI2 antag 84 | EBI2 conf 60 | EBI2 ag inactive | bGal cs inactive
COc1ccc(C(C[N+](=O)[O-])c2c(-c3ccccc3)cc3ccccn23)cc1OC (centres undefined)	none
Cc1ccc(C(=O)N2CCN(c3ccc([N+](=O)[O-])c(NCc4ccco4)c3)CC2)cc1	EBI2 antag 42 | EBI2 conf inactive | EBI2 ag inactive | bGal cs inactive
c1ccc(-c2cc3nc(NCC4CC4)nc(NCC4CCCCC4)c3s2)cc1	EBI2 antag 56 (no result: APJ antag, APJ agonist, CCR6 antag) | EBI2 conf inactive | EBI2 ag inactive | bGal cs inactive
CCOC(=O)/C(C#N)=C/c1c(Oc2cc(C)cc(C)c2)nc2ccccn2c1=O	EBI2 antag 50.5 | EBI2 conf inactive | EBI2 ag inactive | bGal cs inactive
N#Cc1nc(COc2ccc(F)cc2)oc1N1CCC(Cc2ccccc2)CC1	EBI2 antag 60 | EBI2 conf inactive | EBI2 ag inactive | bGal cs inactive
O=C1C=C(c2ccc(OC(F)(F)F)cc2)C[C@@H](c2ccc(F)cc2)C1	EBI2 antag 52 | EBI2 conf inactive | EBI2 ag inactive | bGal cs inactive
O=C(Nc1ccc2c(c1)OCCO2)C(c1cc2ccccc2o1)N1CCN(C/C=C/c2ccccc2)CC1 (centres undefined)	EBI2 antag 39 (no result: APJ antag, APJ agonist, CCR6 antag) | EBI2 conf inactive | EBI2 ag inactive | bGal cs inactive
COC(=O)c1sc2ccccc2c1-n1cccc1C(=O)C(=O)Nc1ccc(F)cc1	none
C(=C\c1ccccc1)/CN1CCN(C(c2ccnc3ccccc23)c2nnnn2-c2ccc3c(c2)OCCO3)CC1 (centres undefined)	none (no result: APJ antag, APJ agonist, CCR6 antag)
O=C(/C=C/c1ccccc1)N1CCN(C(=O)c2ccco2)CC1	EBI2 antag 63.4 | EBI2 conf inactive | EBI2 ag inactive | bGal cs inactive
CCOc1ccc(C(=O)NC(=S)Nc2ccc(N3CCCCC3)cc2)cc1[N+](=O)[O-]	none
CC(=O)Nc1cc(C(F)(F)F)ccc1OCCOc1ccccc1	none
CCOc1ccc(-c2nc(N)ncc2Oc2cccc(OC)c2)c(O)c1	EBI2 antag 47 | EBI2 conf inactive | EBI2 ag inactive | bGal cs inactive
CS(=O)(=O)N1CCN(C(=O)COc2ccc3ccccc3c2)CC1	EBI2 antag 78.6 | EBI2 conf inactive | EBI2 ag inactive | bGal cs inactive
CCC1CCCCN1C(=O)CN1C(=O)CSC1=O (centres undefined)	none
CCCCSc1nc2[nH]ncc2c(=O)[nH]1	none
CCN1CCN(C(=O)/C=C/c2ccc3c(c2)OCO3)CC1	EBI2 antag 66 | EBI2 conf inactive | EBI2 ag inactive | bGal cs inactive
Cc1nn(-c2nc3ccccc3s2)c(N)c1-c1ccc(Cl)cc1	EBI2 antag 53.9 | EBI2 conf 52.8 | EBI2 ag inactive | bGal cs inactive
CSc1ccc(/C=N/NC(=O)CN2CCN(Cc3ccccc3Cl)CC2)cc1	EBI2 antag 61 | EBI2 conf inactive | EBI2 ag inactive | bGal cs inactive
Cc1nc2cc(-c3ccc(Cl)cc3)nn2c(C)c1CCC(=O)NCc1ccco1	EBI2 antag 50 | EBI2 conf inactive | EBI2 ag inactive | bGal cs inactive
Cc1occc1C(=O)N/N=C/C1=C(N2CCOCC2)C(=C\c2ccc(Cl)cc2)/CC1	none
COc1ccc(NC(=O)Nc2ncn(Cc3cccc(C(F)(F)F)c3)n2)cc1OC	none
CCc1cccc2c(C(=O)CSc3nnc(-c4ccoc4C)n3C)c[nH]c12	none
O=C(CNC(=O)c1ccco1)N/N=C/c1c[nH]c2ccccc12	none
